Test results: ChEMBL document CHEMBL1121954, “Studies on the synthesis of chemotherapeutics. 12. Synthesis and antitumor activity of N-phthalidyl-5-fluorouracil derivatives” (1982)
Values joined by “and” are separate entries in the source; they are usually repeats but may differ in a detail not shown here. Identical values can stand only once.

What was measured:
Mus musculus [1] = assay: In vivo antitumor activity against Meth A cell line in female […] mice after oral administered dose of 150 mg/kg; type: functional
Mus musculus [2] = assay: In vivo antitumor activity against MH 134 cell line in female […] mice after oral administered dose of 200 mg/kg; type: functional
Mus musculus [3] = assay: In vivo antitumor activity against P-388 Leukemia cell line in female BDF1 mice after oral administered dose of 100 mg/kg; type: functional
Method in brief: (§1)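 Female BDF1 mice, 17-23 g, five per group, inoculated intraperitoneally with 10^6 P-388 cells. Oral dosing once daily for 9 days, beginning 1 day after implantation. Activity is % T/C, the median survival time of treated mice relative to controls.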

Mus musculus [4] = assay: In vivo antitumor activity against MH 134 cell line in female […] mice after oral administered dose of 25 mg/kg; type: functional
Mus musculus [5] = assay: In vivo antitumor activity against P-388 Leukemia cell line in female BDF1 mice after oral administered dose of 200 mg/kg; type: functional; method in brief: as §1
Mus musculus [6] = assay: In vivo antitumor activity against P-388 Leukemia cell line in female BDF1 mice after oral administered dose of 50 mg/kg; type: functional; method in brief: as §1
Mus musculus [7] = assay: In vivo antitumor activity against Meth A cell line in female […] mice after oral administered dose of 200 mg/kg; type: functional
Mus musculus [8] = assay: In vivo antitumor activity against MH 134 cell line in female […] mice after oral administered dose of 150 mg/kg; type: functional
Mus musculus [9] = assay: In vivo antitumor activity against P-388 Leukemia cell line in female BDF1 mice after oral administered dose of 25 mg/kg; type: functional; method in brief: as §1
Mus musculus [10] = assay: In vivo antitumor activity against MH 134 cell line in female […] mice after oral administered dose of 50 mg/kg; type: functional
Mus musculus [11] = assay: In vivo antitumor activity against Meth A cell line in female BALB/c mice after oral administered dose of 50 mg/kg
Mus musculus [12] = assay: In vivo antitumor activity against Meth A cell line in female BALB/c mice after oral administered dose of 200 mg/kg; death

SMILES | T/C (Mus musculus [1]) [%] | T/C (Mus musculus [2]) [%] | T/C (Mus musculus [3]) [%] | T/C (Mus musculus [4]) [%] | T/C (Mus musculus [5]) [%] | T/C (Mus musculus [6]) [%] | T/C (Mus musculus [7]) | T/C (Mus musculus [8]) [%] | T/C (Mus musculus [9]) [%] | T/C (Mus musculus [10]) [%] | T/C (Mus musculus [11]) [%] | T/C (Mus musculus [12])
O=C1OC(n2c(=O)[nH]cc(F)c2=O)c2ccccc21 (stereo not drawn) | 19 | 17 | 120 | 77 | 102 | 104 | 7% and 19% | 37 | 111 | 45 | 37 | –
CC(=O)n1cc(F)c(=O)n(C2OC(=O)c3ccccc32)c1=O (stereo not drawn) | – | – | 104 | – | 111 | 97 | – | – | 106 | – | – | –
O=C1OC(n2cc(F)c(=O)[nH]c2=O)c2ccccc21 (stereo not drawn) | 7 | 8 | 129 | 50 | 124 | 116 | – | 22 | 118 | 34 | 26 | death
Cc1ccccc1C(=O)n1c(=O)c(F)cn(C2OC(=O)c3ccccc32)c1=O (stereo not drawn) | – | – | 102 | – | 109 | 99 | – | – | 113 | – | – | –
O=C1OC(n2c(=O)c(F)cn(C3CCCO3)c2=O)c2ccccc21 (stereo not drawn) | – | – | 115 | – | 111 | 109 | – | – | 104 | – | – | –
O=C1OC(n2cc(F)c(=O)n(C3OC(=O)c4ccccc43)c2=O)c2ccccc21 (stereo not drawn) | – | – | 102 | – | 102 | 104 | – | – | 97 | – | – | –
O=c1[nH]c(=O)n(C2CCCO2)cc1F (stereo not drawn) [TEGAFUR] | 23 | 32 | 136 | 100 | 106 | 104 | – | 50 | 115 | 64 | – | death
